Results published in ChEMBL document CHEMBL1124542, “Cholecystokinin antagonists. Synthesis and biological evaluation of 3-substituted benzolactams” (J Med Chem, 1989).

Assays:
Cholecystokinin receptor [1] = molecular target: T1, Cholecystokinin receptor (Rattus norvegicus, UniProt P30551+P30553); assay: Inhibition of [125I]-CCK-8 binding to CCK receptors in rat pancreatic tissue
T1 sequence (P30551 whole entry): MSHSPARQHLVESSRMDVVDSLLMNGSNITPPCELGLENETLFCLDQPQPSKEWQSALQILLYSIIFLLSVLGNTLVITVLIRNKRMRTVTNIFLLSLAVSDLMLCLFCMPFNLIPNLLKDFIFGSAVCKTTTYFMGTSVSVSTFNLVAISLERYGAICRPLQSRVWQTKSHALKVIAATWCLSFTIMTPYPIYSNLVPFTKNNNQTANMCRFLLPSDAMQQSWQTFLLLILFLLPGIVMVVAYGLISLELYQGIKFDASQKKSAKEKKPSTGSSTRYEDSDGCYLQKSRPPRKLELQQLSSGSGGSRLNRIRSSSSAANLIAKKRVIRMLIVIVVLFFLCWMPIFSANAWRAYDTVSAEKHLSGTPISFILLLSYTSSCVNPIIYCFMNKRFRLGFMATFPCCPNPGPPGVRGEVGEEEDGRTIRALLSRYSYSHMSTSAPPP
T1 sequence (P30553 whole entry): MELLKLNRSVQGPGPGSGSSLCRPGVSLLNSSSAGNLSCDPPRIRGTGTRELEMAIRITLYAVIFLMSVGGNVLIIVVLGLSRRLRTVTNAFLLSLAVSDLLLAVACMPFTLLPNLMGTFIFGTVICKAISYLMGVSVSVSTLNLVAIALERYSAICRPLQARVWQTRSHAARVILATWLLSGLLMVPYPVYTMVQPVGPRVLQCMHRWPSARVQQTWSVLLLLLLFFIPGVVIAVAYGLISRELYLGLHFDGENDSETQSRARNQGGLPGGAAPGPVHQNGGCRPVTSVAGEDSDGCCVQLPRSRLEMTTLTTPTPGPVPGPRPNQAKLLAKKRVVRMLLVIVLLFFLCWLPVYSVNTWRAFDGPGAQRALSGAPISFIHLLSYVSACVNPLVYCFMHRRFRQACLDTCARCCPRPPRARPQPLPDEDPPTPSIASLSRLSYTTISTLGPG

Mus musculus = assay: Dose rquired to inhibit CCK-induced gastric emptying in mice p.o.; type: functional; details: Stomach, po
Outline: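 Antagonism of CCK-8-induced inhibition of gastric emptying, with gastric emptying followed using a charcoal meal. Test agents were given orally, and the ED50 was taken as the oral dose (mg/kg) that antagonized the CCK-8 effect.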

Cholecystokinin receptor [2] = molecular target: T1, Cholecystokinin receptor; assay: Half-maximal inhibition of binding of [125I]CCK-8 to Cholecystokinin receptor in rat pancreatic tissue

| SMILES | IC50 (Cholecystokinin receptor [1]) | ED50 (Mus musculus) | IC50 (Cholecystokinin receptor [2]) |
| --- | --- | --- | --- |
| CC(C)(C)OC(=O)CN1C(=O)[C@H](NC(=O)c2cc3ccccc3[nH]2)CCc2ccccc21 | 3 nM | – | – |
| CC(C)(C)OC(=O)CN1C(=O)[C@H](NC(=O)c2ccc3ccccc3c2)CCc2ccccc21 | 4.2 nM | 6.8 mg/kg | – |
| CC(C)(C)OC(=O)CN1C(=O)[C@@H](NC(=O)c2cc3ccccc3[nH]2)CCc2ccccc21 | 200 nM | – | – |
| CC(C)(C)OC(=O)CN1C(=O)C(NC(=O)c2ccc(Cl)cc2)CCc2ccccc21 (configuration not stated) | 130 nM | – | – |
| CC(C)(C)OC(=O)CN1C(=O)C(NC(=O)c2ccccc2)CCc2ccccc21 (configuration not stated) | – | – | 2100 nM |
| CCOC(=O)CN1C(=O)C(NC(=O)c2cc3ccccc3[nH]2)CCc2ccccc21 (configuration not stated) | 110 nM | – | – |
| CC(C)(C)OC(=O)CN1C(=O)C(N)CCc2ccccc21 (configuration not stated) | 100000 nM | – | – |
| CC(C)(C)OC(=O)CN1C(=O)C(NCc2ccc3ccccc3c2)CCc2ccccc21 (configuration not stated) | – | – | 4 nM |
| O=C(O)CN1C(=O)C(NC(=O)c2ccc3ccccc3c2)CCc2ccccc21 (configuration not stated) | – | – | 2300 nM |
| CC(C)(C)OC(=O)CN1C(=O)C(NC(=O)c2ccc3ccccc3c2)CCc2ccccc21 (configuration not stated) | – | – | 7.5 nM |
| CC(C)(C)OC(=O)CN1C(=O)C(NC(=O)c2ccc(Cl)c(Cl)c2)CCc2ccccc21 (configuration not stated) | 28 nM | – | – |
| CC(C)(C)OC(=O)CN1C(=O)C(NC(=O)c2cc3ccccc3[nH]2)Cc2ccccc21 (configuration not stated) | 200 nM | – | – |
| CC(C)(C)OC(=O)CN1C(=O)C(NC(=O)c2cc3ccccc3[nH]2)CCCc2ccccc21 (configuration not stated) | 60 nM | – | – |
| CC(C)(C)OC(=O)CN1C(=O)C(NC(=O)Cc2ccc3ccccc3c2)CCc2ccccc21 (configuration not stated) | – | – | 2700 nM |
| CC(C)(C)OC(=O)CN1C(=O)C(NC(=O)CCc2c[nH]c3ccccc23)CCc2ccccc21 (configuration not stated) | 2000 nM | – | – |
| CC(C)(C)OC(=O)CN1C(=O)C(NC(=O)c2cc3ccccc3[nH]2)CCc2ccccc21 (configuration not stated) | 7 nM | 2.6 mg/kg | – |
| O=C(NC1CCc2ccccc2N(Cc2ccccc2)C1=O)c1cc2ccccc2[nH]1 (configuration not stated) | 35 nM | – | – |
| CN(C)c1ccc(C(=O)NC2CCc3ccccc3N(CC(=O)OC(C)(C)C)C2=O)cc1 (configuration not stated) | – | – | 50000 nM |
| CN1C(=O)C(NC(=O)c2ccc3ccccc3c2)CCc2ccccc21 (configuration not stated) | – | – | 6800 nM |
| CN1C(=O)[C@@H](NC(=O)c2cc3ccccc3[nH]2)N=C(c2ccccc2)c2ccccc21 [DEVAZEPIDE] | – | 0.04 mg/kg | – |
